The source of these data is PMC8359281 (Clinical Pharmacology in Drug Development, 2020).

Series [1] is described as follows: PK of ACTH1-24 after synthetic ACTH1-24 depot, phase 1 study. The series is classed as in vivo, human. Particulars: postdosing of synthetic ACTH1-24 depot.
Another series deals with free cortisol. The format is in vivo, human. Particulars: oral methylprednisolone 16 mg once daily. In short, it runs like this: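 In a single-centre, open-label, parallel-group study, healthy adults (18-50 years, BMI 18.5-30 kg/m2, 51-99 kg, confined on site) took methylprednisolone orally at 16 mg once daily for 15 days. The dose was then tapered to 8 mg daily for 2 days and 4 mg daily for 2 days. Blood for plasma free cortisol was drawn predose and 0.25–24 h postdose on days 1 and 15.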

Series [2] deals with free steroidogenic exposure. Briefly: Steroidogenic exposure and methylprednisolone/prednisone dose equivalence. The series is classed as in vivo, human. Particulars: methylprednisolone 16 mg once daily; derived by equation 2 (5 × AUCτ + AUECτ). In outline:
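Steady-state data came from day 15 of oral methylprednisolone at 16 mg once daily. Free methylprednisolone AUCτ (noncompartmental) and free cortisol AUECτ over one dosing interval were combined by integrating the per-timepoint free steroidogenic concentration equation. Weekly free cortisol exposure was converted to methylprednisolone-equivalent dose, assuming dose-proportionality. Prednisone equivalents used a coefficient of 1.25.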

For series [3] the following is noted: cited from earlier work.

“ACTH1-24: the first 24 amino acids of adrenocorticotropic hormone; analyte measured in plasma after synthetic ACTH1-24 depot”: the “time by which plasma concentrations fell below the quantification limit” value in series [1] is under 24 h.

As for `C[C@H]1C[C@@H]2[C@H]([C@@H](O)C[C@@]3(C)[C@H]2CC[C@]3(O)C(=O)CO)[C@@]2(C)C=CC(=O)C=C12` [methylprednisolone], the “endogenous cortisol after administration” value with free cortisol is “negligible”. For the same compound, the “free steroidogenic exposure at steady state (AUECτSG)” value in series [2] is reported as 305 ng·h/mL. For the same compound, the “potency of systemic action relative to cortisol” value in series [3] is recorded as 5 times.
